Activity calls are given as the source filed them.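 The calls were made as follows, unless noted: active = inhibition at or above 50% at 10 µM; inactive = inhibition below 50%.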
Key:
[1] = inhibitors of TNFa-induced NFkB p65 translocation, primary screen, imaging, HUVEC, MLSMR starter and 10KST1 sets (AID 438;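 active = inhibition above 20% together with a positive visual image hit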;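 also: compound added about 3h40 before a 20 min TNFalpha stimulation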;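 as to inhibition: signal is the nuclear over cytoplasmic p65 intensity ratio per well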); conditions: HUVEC TNFa-induced p65 nuclear translocation; cell count: measured here: nuclei count (cytotoxicity indicator), at 2.08 µM; inhibition: at 2 µM, stronger effect = higher value, 0% TNFa-plus-vehicle, 100% no-TNFa wells
[2] = inhibitors of mutant huntingtin aggregation, primary screen, imaging, exon1htt(103Q)mCFP cells, high-content imaging (AID 483;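 active = visual image review flags a hit and inhibition of aggregation exceeds 20%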;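 also: compound exposure lasted 3 days before fixation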;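 as to nuclei count: percent of the per-plate median nuclei count of sample wells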); conditions: exon1htt(103Q)mCFP cell line, aggregate imaging, at 2 µM; inhibition of aggregation: stronger effect = higher value; nuclei count: measured here: cell count, toxicity
[3] = inhibitors of E-selectin induction by TNFa, primary screen, imaging, HUVEC, immunofluorescence, MLSMR starter and 10KST1 sets (AID 487;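 active = visually confirmed hit in the image check and inhibition above 20%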;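 as to inhibition: signal is fraction of cell area covered by stained E-selectin grains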;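 as to nuclei count: 100% = median nuclei count of all wells on the same plate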); conditions: HUVEC TNFalpha-induced E-selectin immunofluorescence imaging, at 2 µM; inhibition: stronger effect = higher value; nuclei count: measured here: cell number, toxicity
[4] = molecular target: Voltage-gated potassium channel subunit beta-2 (Rattus norvegicus) (UniProt P62483); assay: KvBeta enzyme negative modulators, primary screen, biochemical, NADPH fluorescence (AID 622;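 active = fluorescence slope higher than the sample average by over 3 SD, cut at about -0.22 in these data, passing the limit was not always enough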;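 also: slope of raw intensity against log time taken from 70 to 1610 s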); conditions: recombinant KvBeta, 4-cyanobenzaldehyde reduction, at 10 µM, stronger effect = higher value
Voltage-gated potassium channel subunit beta-2 (Rattus norvegicus), sequence (P62483 whole entry, looked up): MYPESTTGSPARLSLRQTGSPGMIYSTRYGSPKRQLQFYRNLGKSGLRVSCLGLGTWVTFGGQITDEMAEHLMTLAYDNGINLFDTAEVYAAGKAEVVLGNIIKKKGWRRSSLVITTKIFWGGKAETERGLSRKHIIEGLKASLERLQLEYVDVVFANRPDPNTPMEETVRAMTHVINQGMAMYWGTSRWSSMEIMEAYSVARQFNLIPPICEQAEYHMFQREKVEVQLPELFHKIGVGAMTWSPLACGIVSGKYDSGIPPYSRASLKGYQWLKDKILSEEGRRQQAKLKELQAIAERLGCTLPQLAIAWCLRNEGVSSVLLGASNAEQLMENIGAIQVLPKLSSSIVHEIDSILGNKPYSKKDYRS

[5] = molecular target: Voltage-gated potassium channel subunit beta-2 (Rattus norvegicus) (UniProt P62483); assay: KvBeta positive modulators, primary screen, biochemical, NADPH fluorescence (AID 623;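 active = NADPH fluorescence slope more negative than the mean of all samples by about 3 SD, 99.7% confidence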;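 also: fluorescence intensity change per second fitted from 20 to 320 s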); conditions: Recombinant KvBeta, NADPH fluorescence decrease slope, 10 min; at 10 µM; stronger effect = lower value
[6] = molecular target: Alpha-2C adrenergic receptor (Homo sapiens) (UniProt P18825); assay: modulators of alpha2C/GIRK thallium flux, primary screen, cell-based, HEK293 alpha2C/GIRK1/2 (AID 624;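 active = fluorescence slope after compound addition differing from the mean of all screened samples at 99.7% confidence, in either direction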;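 also: slope of fluorescence ratio to pre-addition baseline per second over 15 to 24 s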); conditions: thallium flux BTC fluorescence, at 10 µM, actives lie on both sides
Alpha-2C adrenergic receptor (Homo sapiens), sequence (P18825 whole entry, looked up): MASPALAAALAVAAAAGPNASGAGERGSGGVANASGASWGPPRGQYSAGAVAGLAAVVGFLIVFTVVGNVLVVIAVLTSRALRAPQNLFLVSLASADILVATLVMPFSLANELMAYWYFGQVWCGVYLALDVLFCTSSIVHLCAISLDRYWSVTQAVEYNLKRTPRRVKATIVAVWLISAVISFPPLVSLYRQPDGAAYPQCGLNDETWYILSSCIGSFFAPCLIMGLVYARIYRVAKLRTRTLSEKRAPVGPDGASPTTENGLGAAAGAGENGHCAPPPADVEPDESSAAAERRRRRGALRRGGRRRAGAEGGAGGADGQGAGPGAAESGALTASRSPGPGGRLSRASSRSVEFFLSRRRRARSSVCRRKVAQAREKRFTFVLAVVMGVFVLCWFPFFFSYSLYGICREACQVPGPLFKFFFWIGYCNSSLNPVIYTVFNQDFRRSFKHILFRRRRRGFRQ

[7] = inhibitors of larval lipid processing in zebrafish, primary screen, whole organism, PED6 fluorescence, gall bladder and intestine (AID 686;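 active = a full or partial loss of lipid-probe fluorescence in the fish gall bladder, intestine or both, judged by eye; inactive = no fluorescence loss, or compound toxic to the fish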;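 also: larvae 5 to 7 days old with five fish per well; signal comes from phospholipase A2 cleavage of quenched PED6 carried via bile; overnight exposure to compound and PED6 before scoring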); conditions: Zebrafish larvae PED6 lipid processing, fluorescence scoring; screened at 20 µM (by protocol)
How it was run: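 Also added: quenched phospholipase substrate PED6, 100 nM final, ingested by larvae; System: zebrafish larvae, 5-7 d; Quantity: 5 larvae per well; Compound: 20 µM single dose; Schedule: overnight compound and PED6 incubation; Read-out: visual per-well fluorescence inhibition score; Measured by: By-eye fluorescence microscopy; Medium: E3.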

[8] = inhibitors of Sendai virus-induced IRF3 signaling, primary screen, TLR/RLR signaling modifier project, cell-based, Sendai virus stimulus, luciferase, 10K MLSCN set (AID 602276); conditions: HEK293 RL24 IRF3 luciferase reporter, at 10 µM, stronger effect = higher value;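 also: firefly luciferase from ISG56 promoter only with Renilla not read in this screen; 0% = Sendai virus plus DMSO and 100% = medium plus DMSO without virus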
[9] = inhibitors of poly I:C-induced TLR3 signaling, primary screen, cell-based, poly I:C stimulus, luciferase, 10K MLSCN set (AID 602277;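 active = inhibition of the reporter signal at or above 50%; inactive = inhibition below 50%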); conditions: HEK293-TLR3 RL24 IRF3 luciferase reporter, at 10 µM, stronger effect = higher value

Compound	cell count [1]	inhibition [1]	inhibition of aggregation [2]	nuclei count [2]	inhibition [3]	nuclei count [3]	fluorescence slope [4]	NADPH fluorescence slope [5]	slope [6]	outcome [7]	inhibition [8]	inhibition [9]
Cc1occc1C(=O)Nc1ccc(S(=O)(=O)N2CCN(C)CC2)cc1	318	1% (inactive)	-23.8% (inactive)	95.5%	-42.1% (inactive)	107%	-0.44 (inactive)	-1.3e-05 (inactive)	0.00548 (inactive)	inactive	15.9% (inactive)	16.1% (inactive)
COc1ccc(N2C(=O)c3cccc4cccc(c34)C2=O)nn1	345	1.5% (inactive)	4.9% (inactive)	105%	-81.4% (inactive)	114%	-0.421 (inactive)	-2.8e-05 (inactive)	0.00401 (inactive)	inactive	9.08% (inactive)	20.4% (inactive)
CC(C)CN(CC(C)C)C(=O)C12CCC(C)(C(=O)C1)C2(C)C (configuration not stated)	720	-10.4% (inactive)	13.7% (inactive)	99.8%	-45.3% (inactive)	115%	-0.452 (inactive)	0.000106 (inactive)	0.00697 (inactive)		-21.4% (inactive)	-2.9% (inactive)
Cc1c(C)n(C(=O)CN2CCN(c3ccccn3)CC2)c2ccccc12	428	2.3% (inactive)	2.9% (inactive)	95.7%	3.5% (inactive)	131%	-0.376 (inactive)	-3.7e-05 (inactive)	0.00497 (inactive)	inactive	8.12% (inactive)	11.3% (inactive)
CC1(C)CC(=O)C2=C(C1)Nc1ccccc1N=C2	759	-6.9% (inactive)	11.9% (inactive)	104%	40.8% (inactive)	94.5%	-0.483 (inactive)	-5.6e-05 (inactive)	0.00436 (inactive)	inactive	-4.26% (inactive)	-38.2% (inactive)
Fc1cccc2sc(Nc3nnc(-c4ccco4)o3)nc12	404	-3.6% (inactive)	2.5% (inactive)	109%	-0.9% (inactive)	94.5%	-0.501 (inactive)	-4.9e-05 (inactive)	0.0148 (active)		-39.7% (inactive)	-83% (inactive)
C(/CCc1ccccc1)=N\n1cnnc1	312	18.4% (inactive)	-7% (inactive)	109%	17.1% (inactive)	105%	-0.628 (inactive)	-5.3e-05 (inactive)	0.00355 (inactive)		5.76% (inactive)	0.464% (inactive)
Cc1cc(C)n2nc(SCC(=O)N(C)Cc3ccccc3)nc2n1	407	7.4% (inactive)	-27.8% (inactive)	116%	-18.9% (inactive)	115%	-0.435 (inactive)	-6.2e-06 (inactive)	0.00539 (inactive)	inactive	-13.5% (inactive)	-9.42% (inactive)
COc1ccc(-n2nc3cc(C)c(N)c(Br)c3n2)cc1	336	-6.8% (inactive)	3.9% (inactive)	59.9%	-17.3% (inactive)	83.5%	-0.411 (inactive)	-4.9e-05 (inactive)	0.00393 (inactive)	inactive	-10.7% (inactive)	-36.5% (inactive)
CSc1ccccc1NC(=O)CN(c1ccccc1)S(=O)(=O)N(C)C	429	-0.8% (inactive)	1.4% (inactive)	96%	4.1% (inactive)	140%	-0.356 (inactive)	3.3e-06 (inactive)	0.00624 (inactive)	inactive	15.6% (inactive)	20.5% (inactive)
CCOC(=O)c1c(-c2ccc(C)o2)csc1NC(=O)CN1CCN(CC)CC1	393	-0.4% (inactive)	8.3% (inactive)	95.5%	-12.2% (inactive)	106%	-0.409 (inactive)	-3.8e-05 (inactive)	0.0051 (inactive)	inactive	11.4% (inactive)	22% (inactive)
Cc1cc(C(=O)Nc2c(C)n(C)n(-c3ccccc3)c2=O)c(C)o1	330	-1.4% (inactive)	5.3% (inactive)	101%	2% (inactive)	100%	-0.412 (inactive)	-7.3e-05 (inactive)	0.00524 (inactive)	inactive	17% (inactive)	14.7% (inactive)
COc1ccc(C(NC(C)=O)c2ccc3cccnc3c2O)c(OC)c1 (configuration not stated)	444	2.1% (inactive)	-3% (inactive)	90.6%	23.6% (inactive)	111%	-0.37 (inactive)	-5.8e-05 (inactive)	0.00602 (inactive)	inactive	-12.8% (inactive)	61.9% (active)
CC1Cc2ccccc2N1C(=O)CSc1nnc2n1C(C)(C)Cc1ccccc1-2 (configuration not stated)	247	-0.2% (inactive)	21.8% (inactive)	84.2%	5.5% (inactive)	69.7%	-0.434 (inactive)	2.5e-05 (inactive)	0.00483 (inactive)		5.38% (inactive)	-63.7% (inactive)
Cc1cc(C)nc(SCc2nnc(SCC(=O)Nc3ncc(C)s3)n2Cc2ccco2)n1	422	3% (inactive)	7.1% (inactive)	98.6%	-23.5% (inactive)	103%	-0.353 (inactive)	-6.9e-05 (inactive)	0.00544 (inactive)	inactive	8.75% (inactive)	11.7% (inactive)
c1ccc(CSCc2cn3ccsc3n2)cc1	664	1.2% (inactive)	5.1% (inactive)	107%	-84.7% (inactive)	131%	-0.583 (inactive)	-4.2e-05 (inactive)	0.00621 (inactive)		-50.3% (inactive)	-132% (inactive)
COc1ccc(CNc2oc(-c3cccc4ccccc34)nc2C#N)cc1	570	-3.4% (inactive)	8.1% (inactive)	86.3%	56.8% (inactive)	86.1%	-0.183 (inactive)	6.8e-06 (inactive)	0.00641 (inactive)	inactive	4.97% (inactive)	7.07% (inactive)
Cc1cc(=O)c2n(Cc3ccccc3Cl)nc[n+]2[nH]1	800	6% (inactive)	3% (inactive)	97.2%	-111% (inactive)	120%	-0.397 (inactive)	-5.7e-05 (inactive)	0.00447 (inactive)	inactive	5.55% (inactive)	8.5% (inactive)
c1ccc(OCCCn2nnc(-c3ccncc3)n2)cc1	604	-9.9% (inactive)	2.3% (inactive)	91.9%	-57.3% (inactive)	114%	-0.454 (inactive)	-2.7e-05 (inactive)	0.00445 (inactive)	inactive	13.2% (inactive)	-7.55% (inactive)
Cc1cc(C(=O)CSc2nnc(-c3ccccc3)n2C)c(C)n1C	403	4.4% (inactive)	3.6% (inactive)	88.2%	-5.3% (inactive)	107%	-0.477 (inactive)	-5.5e-05 (inactive)	0.00512 (inactive)	inactive	-0.894% (inactive)	78.4% (active)
O=C(Nc1ccncc1)c1cc2ccccc2o1	165	2.1% (inactive)	35.8% (inactive)	101%	-106% (inactive)	140%	-0.382 (inactive)	-4.4e-05 (inactive)	0.00527 (inactive)	inactive; toxic	-36.5% (inactive)	-115% (inactive)
Cc1ccccc1-c1nc(CN2CCC(C(=O)N3CCC(C(N)=O)CC3)CC2)c(C)o1	576	6.1% (inactive)	1.2% (inactive)	87.6%	7.6% (inactive)	87.8%	-0.548 (inactive)	-3.8e-05 (inactive)	0.00557 (inactive)		7.94% (inactive)	40.4% (inactive)
C(=N\n1cnnc1)/c1cccc(OCCOc2ccccc2)c1	237	7.1% (inactive)	0% (inactive)	96%	-33.2% (inactive)	108%	-0.351 (inactive)	-3.7e-05 (inactive)	0.00586 (inactive)	inactive	-29.6% (inactive)	-51.4% (inactive)
Cc1cc(Br)ccc1NC(=O)CCN1C(=O)c2ccncc2C1=O	403	3.8% (inactive)	-19.7% (inactive)	96.6%	39.2% (inactive)	89.7%	-0.51 (inactive)	-3.1e-05 (inactive)	0.00525 (inactive)		-13.8% (inactive)	13.1% (inactive)
CCC(=O)N(Cc1ccco1)c1nc(-c2cc(OC)ccc2OC)cs1	643	-8% (inactive)	18.8% (inactive)	100%	-11.7% (inactive)	101%	-0.397 (inactive)	-4.8e-05 (inactive)	0.00497 (inactive)	inactive	8.75% (inactive)	7.6% (inactive)
O=C(NC1CCCC1)C(NS(=O)(=O)c1cccc2nsnc12)c1ccccc1 (configuration not stated)	309	-16.3% (inactive)	2.5% (inactive)	103%	-22.2% (inactive)	109%	-0.329 (inactive)	1.1e-05 (inactive)	0.0045 (inactive)	inactive	17.9% (inactive)	17.3% (inactive)
Cc1cc(=O)n2[nH]c(-c3ccc(Cl)cc3)cc2n1	540	-2.9% (inactive)	0% (inactive)	87.6%	46.6% (inactive)	69.3%	-0.42 (inactive)	-3.9e-05 (inactive)	0.0052 (inactive)	inactive	-16.8% (inactive)	-40.2% (inactive)
